What was measured:
HbA1c [1] = experiment: PK/PD model relating tPDE4i to HbA1c in db/db mice; type: in vivo
Summary of the method: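 Once-daily dosing of db/db mice for 28 days: test compound at 1, 3 or 10 mg/kg/day, reference PDE4 inhibitor at 0.3, 1 or 3 mg/kg/day, its N-oxide metabolite at 3 mg/kg/day, vehicle 4% methocel. HbA1c read on days -1, 14 and 28. Emax model links HbA1c rise over time to individual tPDE4i. Fit by nonlinear mixed-effects modelling with FOCE-interaction; checked by visual predictive check (200 simulations).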

[2] = Population pharmacokinetic analysis in db/db mice; type: in vivo; details: after roflumilast-N-oxide dosing
PDE4 = experiment: Total PDE4 inhibition; type: in vivo; details: db/db mice, geometric mean; for Complete tPDE4i: roflumilast + roflumilast N-oxide
diabetic mouse model = details: cited from earlier work
[3] = Unbound fraction in mouse plasma in vitro; type: in vitro ADME
HbA1c [4] = details: clinical setting; cited from earlier work
[5] = roflumilast N-oxide 3 mg/kg/day

Which “PDE50 (tPDE4i leading to half-maximum effect on HbA1c)” value (HbA1c [1]; final PK/PD model estimate, 28 days) does the source give for `O=C(Nc1c(Cl)c[n+]([O-])cc1Cl)c1ccc(OC(F)F)c(OCC2CC2)c1` [roflumilast(‐N‐oxide)] here?
The value was 27.1.

Which “Exposure of roflumilast relative to roflumilast-N-oxide” value [2] does the source give for `O=C(Nc1c(Cl)c[n+]([O-])cc1Cl)c1ccc(OC(F)F)c(OCC2CC2)c1` [roflumilast‐N‐oxide] here?
Its value is 2.6 % of roflumilast‐N‐oxide.

And the Apparent roflumilast clearance ([2]; two-compartment model)?
The Apparent roflumilast clearance was 41.8 L/h.

And the “Apparent roflumilast-N-oxide clearance” value ([2]; two-compartment model)?
The value was 1.09 L/h.

What about the tPDE4irof (PDE4; [5]) of the same molecule?
Its tPDE4irof is 0.375.

What about the tPDE4irofNO (PDE4; [5]) of the same molecule?
The tPDE4irofNO was 22.1.

And the “Complete tPDE4i” value (PDE4; [5])?
Its value is 22.5.

Which results are given for `O=C(Nc1c(Cl)cncc1Cl)c1ccc(OC(F)F)c(OCC2CC2)c1` [roflumilast]?
Antidiabetic efficacy (diabetic mouse model): significant antidiabetic efficacy; Dose required to reach half-maximum effect on HbA1c (HbA1c [1]; calculated from PDE50): 5.9 mg/kg; fraction unbound [3]: 0.037; HbA1c levels (HbA1c [4]): significantly reduced; tPDE4irof (PDE4; roflumilast 0.3 mg/kg/day): 0.744; tPDE4irofNO (PDE4; roflumilast 0.3 mg/kg/day): 0.731; Complete tPDE4i (PDE4; roflumilast 0.3 mg/kg/day): 1.49; tPDE4irof (PDE4; roflumilast 1 mg/kg/day): 2.23; tPDE4irofNO (PDE4; roflumilast 1 mg/kg/day): 2.31; tPDE4irof (PDE4; roflumilast 3 mg/kg/day): 6.56; tPDE4irofNO (PDE4; roflumilast 3 mg/kg/day): 7.18; Complete tPDE4i (PDE4; roflumilast 3 mg/kg/day): 13.8

— paper PMC5421726 (Clinical and Translational Science, 2017)
